# In ChEMBL document CHEMBL2163211, “Antiviral chromones from the stem of Cassia siamea” (J Nat Prod, 2012):
# How the values were obtained:
# [1] = Cytotoxicity against human C8166 cells by MTT assay; assay type: cell-based
# How it was run: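 C8166 cells assessed by MTT, with cytotoxicity expressed as CC50; azidothymidine served as the positive control.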
# [2] = Therapeutic index, ratio of CC50 for human C8166 cells to EC50 for HIV1; assay type: cell-based; conditions: read-out: Ratio CC50/EC50
# How it was run: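 Ratio of CC50 (MTT cytotoxicity in C8166 cells) to EC50, where EC50 comes from an assay of inhibition of HIV-1 cytopathic effects; azidothymidine served as the positive control.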
# [3] = tested on: Human immunodeficiency virus 1; assay: Antiviral activity against HIV1 infected in human C8166 cells assessed as inhibition of virus-induced cytopathic effect; assay type: functional, organism-based; conditions: Human immunodeficiency virus 1, C8166
# How it was run: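 HIV-1 cytopathic-effect inhibition assay in C8166 cells gives EC50; cytotoxicity to C8166 cells measured in parallel by MTT to give CC50. Azidothymidine served as positive control.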
# [4] = tested on: Tobacco mosaic virus; assay: Antiviral activity against Tobacco mosaic virus infected in right side leaf of Nicotiana glutinosa at 20 uM after 3 to 4 days by half-leaf method; assay type: functional
# How it was run: (§1)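 Half-leaf assay on N. glutinosa (local lesion host, 5–6-leaf stage, insect-free greenhouse). Purified TMV diluted to 32 μg/mL in 0.01 M PBS, mixed with compound (DMSO stock diluted with water) for 30 min, then rubbed on the left half-leaf; the right half received virus plus equal DMSO as control. Local lesions counted 3 or 4 days later, three repetitions; inhibition = (C−T)/C×100; ningnanmycin positive control.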
# [5] = tested on: Tobacco mosaic virus; assay: Antiviral activity against Tobacco mosaic virus infected in right side leaf of Nicotiana glutinosa at 40 uM after 3 to 4 days by half-leaf method; assay type: functional; how it was run: as §1
# [6] = tested on: Tobacco mosaic virus; assay: Antiviral activity against Tobacco mosaic virus infected in right side leaf of Nicotiana glutinosa after 3 to 4 days by half-leaf method; assay type: functional, organism-based; how it was run: as §1
# [7] = tested on: Tobacco mosaic virus; assay: Antiviral activity against Tobacco mosaic virus infected in right side leaf of Nicotiana glutinosa at 10 uM after 3 to 4 days by half-leaf method; assay type: functional; how it was run: as §1
# [8] = tested on: Tobacco mosaic virus; assay: Antiviral activity against Tobacco mosaic virus infected in right side leaf of Nicotiana glutinosa at 80 uM after 3 to 4 days by half-leaf method; assay type: functional; how it was run: as §1
# [9] = tested on: Tobacco mosaic virus; assay: Antiviral activity against Tobacco mosaic virus infected in leaf of Nicotiana glutinosa assessed as protection against viral infection at 20 uM treated 6 hrs before infection; assay type: functional
# How it was run: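 Protection test: N. glutinosa leaves pretreated with 20 μM compound solution or DMSO solution for 6 h, then inoculated with purified TMV. Local lesions counted on the host leaves and inhibition rate computed from lesion numbers versus the DMSO control.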
# [10] = tested on: Tobacco mosaic virus; assay: Antiviral activity against Tobacco mosaic virus infected in right side leaf of Nicotiana glutinosa at 5 uM after 3 to 4 days by half-leaf method; assay type: functional; how it was run: as §1
# [11] = tested on: Tobacco mosaic virus; assay: Antiviral activity against Tobacco mosaic virus infected in right side leaf of Nicotiana glutinosa at 160 uM after 3 to 4 days by half-leaf method; assay type: functional; how it was run: as §1
Compound,CC50 [1] [µg/mL],selectivity ratio [2],EC50 [3] [µg/mL],inhibition at 20 µM [4] [%],inhibition at 40 µM [5] [%],IC50 [6] [µM],inhibition at 10 µM [7] [%],inhibition at 80 µM [8] [%],inhibition at 20 µM [9] [%],inhibition at 5 µM [10] [%],inhibition at 160 µM [11] [%]
CC1(C)Oc2cc3oc(CO)cc(=O)c3c(O)c2C[C@@H]1O[C@@H]1O[C@H](CO)[C@@H](O)[C@H](O)[C@H]1O,> 200,> 109,,,,,,,,,
COc1cc2c(c3oc(C)cc(=O)c13)C=CC(C)(C)O2,37.3,8.3,4.49,9.2,,,,,,,
COc1cc2c(c3oc(CCCO)cc(=O)c13)C=CC(C)(C)O2 [SIAMCHROMONES G],> 200,> 23.6,8.46,5.7,,,,,,,
C/C=C/c1cc(=O)c2c(CC(C)=O)cc(O)cc2o1 [SIAMCHROMONES E],26.7,9.37,2.85,9.2,,,,,,,
CC(=O)Cc1cc(O)cc2oc(C)cc(=O)c12,88.7,13.5,6.58,6.7,,,,,,,
Cc1cn([C@H]2C[C@H](N=[N+]=[N-])[C@@H](CO)O2)c(=O)[nH]c1=O [ZIDOVUDINE],> 200,> 5880,0.034,,,,,,,,
COc1cc2oc(C)cc(=O)c2c(O)c1CC=C(C)C,74.3,15.2,4.89,8.7,,,,,,,
Cc1cc(=O)c2c(O)c(C)c(O)c(C)c2o1,57.5,10.5,5.46,8.6,,,,,,,
CNCC(=O)N[C@@H](CO)C(=O)N[C@H]1[C@H](O)[C@@H](O)[C@H](n2ccc(N)nc2=O)O[C@@H]1C(N)=O [NINGNANMYCIN],,,,30.2,48.3,49.9,22.6,61.3,27.4,11.8,82.7
CC(C)c1cc(=O)c2c(O)cc(O[C@@H]3O[C@H](CO)[C@@H](O)[C@H](O)[C@H]3O)cc2o1 [URACHROMONE A],69.5,31,2.24,11.5,22.4,156,8.11,30.7,13.7,4.76,50.9
CC1=CC2(O)OC(C)=Cc3cc(O)cc(c32)O1 (centres undefined) [BARAKOL],73.4,17.1,4.28,9,,,,,,,
COc1cc(CC(C)=O)c2c(=O)cc(CCCO)oc2c1 [SIAMCHROMONES C],43.6,6.87,6.34,8.6,,,,,,,
CC1(C)C=Cc2c(cc(O)c3c(=O)cc(CCCO)oc23)O1 [SIAMCHROMONES F],196,68,2.89,35.3,61.4,31.2,26.7,89.2,42.7,13.5,96.8
COc1cc2c(c3oc(C(=O)O)cc(=O)c13)C=CC(C)(C)O2 [PERFORATIC ACID],26.5,2.3,11.5,13.6,25.4,127,9.27,36.8,10.2,5.62,54.7
Cc1cc(=O)c2c(O)c(C)c(O[C@@H]3O[C@H](CO)[C@@H](O)[C@H](O)[C@H]3O)c(C)c2o1 [UNCINOSIDE A],22.8,5.89,3.87,7.9,,,,,,,
Cc1cc(=O)c2c(CC(C)O[C@@H]3O[C@H](CO)[C@@H](O)[C@H](O)[C@H]3O)cc(O)cc2o1 (some centres undefined),118,63.3,1.87,8.6,,,,,,,
COc1cc(CC(C)=O)c2c(=O)cc(C(=O)CCO)oc2c1 [SIAMCHROMONES B],85.2,16.3,5.22,9.8,,,,,,,
CC(=O)[C@@H]1c2cc(O)cc(O)c2C(=O)C[C@]1(C)O,88.3,28,3.16,6.4,,,,,,,
CC(=O)Cc1cc(O)cc2oc(C(=O)CCO)cc(=O)c12 [SIAMCHROMONES A],127,26,4.87,15.2,30.3,86.4,11.4,47.2,18.4,6.21,62.4
COc1cc(CC(C)=O)c2c(=O)cc(CCCOC(C)=O)oc2c1 [SIAMCHROMONES D],> 200,> 107,1.87,7.5,,,,,,,
